Experimental data from ChEMBL document CHEMBL3822416, “Design, Synthesis, and Structure-Activity Relationship Study of Novel Indole-2-carboxamide Derivatives as Anti-inflammatory Agents for the Treatment of Sepsis” (J Med Chem, 2016).
The source made the active and inactive calls. The calls are words filed in the database; no cut-off is given here.

Columns and labels:
Mus musculus [1] = species on record: Mus musculus; test: Acute toxicity in C57BL/6 mouse kidney by hematoxylin and eosin staining-based histopathologiacal analysis; format: organism-based; details: in vivo
Mus musculus [2] = test: Downregulation of COX2 mRNA level in lung of LPS-induced C57BL/6 mouse sepsis model at 10 mg/kg, iv administered 15 mins prior to LPS challenge measured after 6 hrs by RT-qPCR analysis; format: functional, organism-based
Summary of the method: (§1)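 Male C57BL/6 mice were given 10 mg/kg by tail-vein injection 15 min before 20 mg/kg LPS and killed after 6 h; lungs were harvested. RNA was extracted with TRIZOL and quantified by real-time quantitative PCR as relative mRNA amount.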

Mus musculus [3] = test: Antiinflammatory activity in LPS-induced C57BL/6 mouse sepsis model assessed as inhibition of neutrophils infiltration in lung by measuring MPO activity at 10 mg/kg, iv administered 15 mins prior to LPS challenge measured after 6 hrs in presence of O-dianisidine dihydrochloride relative to control; format: functional, organism-based
Summary of the method: (§2)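 Mice were given 10 mg/kg iv 15 min before 20 mg/kg LPS or without LPS; saline served as control, and animals were killed 6 h later. Lung supernatants were incubated with 0.01% H2O2 and O-dianisidine dihydrochloride 0.167 mg/mL for 30 min, with absorbance change at 460 nm. One unit degrades 1 µmol peroxide/min at 37 °C; values are expressed as units/g lung.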

Mus musculus [4] = test: Downregulation of IL-1beta mRNA level in lung of LPS-induced C57BL/6 mouse sepsis model at 10 mg/kg, iv administered 15 mins prior to LPS challenge measured after 6 hrs by RT-qPCR analysis; format: functional, organism-based; summary of the method: as §1
Mus musculus [5] = test: Toxicity in C57BL/6 mouse assessed as change in body weight at 20 mg/kg, iv administered for 7 days measured every 24 hrs of compound dosing relative to control; format: organism-based; details: in vivo
Mus musculus [6] = species on record: Mus musculus; test: Acute toxicity in C57BL/6 mouse liver by hematoxylin and eosin staining-based histopathologiacal analysis; format: organism-based; details: in vivo
RAW264.7 [7] = test: Inhibition of LPS-induced TNF-alpha production in mouse RAW264.7 cells preincubated for 30 mins prior to LPS challenge measured after 24 hrs by ELISA; format: functional, cell-based; details: Mus musculus, RAW264.7; read-out: IC50
Summary of the method: (§3)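 RAW 264.7 cells (ATCC) were grown in DMEM with 10% FBS and penicillin/streptomycin at 37 °C, 5% CO2. Cells were seeded at 400,000/well and incubated for 24 h, pretreated with compound for 30 min, then given 0.5 µg/mL LPS for 24 h. Medium TNF-α or IL-6 was measured by ELISA and normalized to total protein of viable cell pellets.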

Mus musculus [8] = test: Antiinflammatory activity in LPS-induced C57BL/6 mouse sepsis model assessed as decrease in pulmonary lobule structural changes at 10 mg/kg, iv administered 15 mins prior to LPS challenge measured after 6 hrs by hematoxylin and eosin staining; format: functional, organism-based
Summary of the method: (§4)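 Male C57BL/6 mice (18-22 g), randomized into groups. Compound at 10 mg/kg was given by tail-vein injection 15 min before LPS 20 mg/kg; controls received saline. Animals were sacrificed 6 h after LPS. Lung was fixed in 4% paraformaldehyde, paraffin-embedded, cut at 5 µm and H&E stained. A pathologist, blinded, scored alveolar congestion, hemorrhage, neutrophil infiltration and alveolar wall thickness/hyaline membrane.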

Mus musculus [9] = test: Downregulation of IL-6 mRNA level in lung of LPS-induced C57BL/6 mouse sepsis model at 10 mg/kg, iv administered 15 mins prior to LPS challenge measured after 6 hrs by RT-qPCR analysis; format: functional, organism-based; summary of the method: as §1
Mus musculus [10] = test: Antiinflammatory activity in LPS-induced C57BL/6 mouse sepsis model assessed as reduction in airspace inflammation in lung at 10 mg/kg, iv administered 15 mins prior to LPS challenge measured after 6 hrs by hematoxylin and eosin staining; format: functional, organism-based; summary of the method: as §4
RAW264.7 [11] = test: Inhibition of LPS-induced IL6 production in mouse RAW264.7 cells preincubated for 30 mins prior to LPS challenge measured after 24 hrs by ELISA; format: functional, cell-based; details: Mus musculus, RAW264.7; read-out: IC50; summary of the method: as §3
Mus musculus [12] = test: Antiinflammatory activity in LPS-induced C57BL/6 mouse sepsis model assessed as inhibition of macrophage infiltration in lung at 10 mg/kg, iv administered 15 mins prior to LPS challenge measured after 6 hrs by F4/80 and hematoxylin-staining based microscopy; format: functional, organism-based
Summary of the method: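 C57BL/6 males were dosed with 10 mg/kg iv (tail vein) 15 min before 20 mg/kg LPS and sacrificed 6 h later. Paraffin lung sections had antigen retrieval by pressure cooker in 10 mM citrate pH 6.5, then H2O2, 5% BSA block, anti-F4/80 overnight at 4 °C, HRP secondary, DAB and hematoxylin counterstain. The % F4/80-positive cells was counted in 10 random 200× fields per section.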

Mus musculus [13] = test: Antiinflammatory activity in LPS-induced C57BL/6 mouse sepsis model assessed as suppression of TNF-alpha release in serum at 10 mg/kg, iv administered 15 mins prior to LPS challenge measured after 6 hrs relative to control; format: functional, organism-based
Summary of the method: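 Male C57BL/6 mice, 18-22 g, were injected via tail vein with 10 mg/kg 15 min before 20 mg/kg LPS; controls received saline. Blood was taken with a heparinized syringe 6 h after LPS under anesthesia. Serum TNF-α was measured by ELISA (pg/mL).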

Mus musculus [14] = test: Decrease in MPO activity in C57BL/6 mouse lung at 10 mg/kg, iv after 6 hrs in presence of O-dianisidine dihydrochloride relative to control; format: ADME, organism-based; details: in vivo; summary of the method: as §2
Mus musculus [15] = test: Downregulation of TNF-alpha mRNA level in lung of LPS-induced C57BL/6 mouse sepsis model at 10 mg/kg, iv administered 15 mins prior to LPS challenge measured after 6 hrs by RT-qPCR analysis; format: functional, organism-based; summary of the method: as §1
Mus musculus [16] = species on record: Mus musculus; test: Acute toxicity in C57BL/6 mouse heart by hematoxylin and eosin staining-based histopathologiacal analysis; format: organism-based; details: in vivo
Mus musculus [17] = test: Downregulation of IL-12 mRNA level in lung of LPS-induced C57BL/6 mouse sepsis model at 10 mg/kg, iv administered 15 mins prior to LPS challenge measured after 6 hrs by RT-qPCR analysis; format: functional, organism-based; summary of the method: as §1
Mus musculus [18] = test: Downregulation of IL-33 mRNA level in lung of LPS-induced C57BL/6 mouse sepsis model at 10 mg/kg, iv administered 15 mins prior to LPS challenge measured after 6 hrs by RT-qPCR analysis; format: functional, organism-based; summary of the method: as §1

SMILES | Activity (Mus musculus [1]) | Activity (Mus musculus [2]) | inhibition (Mus musculus [3]) | Activity (Mus musculus [4]) | Activity (Mus musculus [5]) | Activity (Mus musculus [6]) | IC50 (RAW264.7 [7]) [nM] | Activity (Mus musculus [8]) | Activity (Mus musculus [9]) | Activity (Mus musculus [10]) | IC50 (RAW264.7 [11]) [nM] | inhibition (Mus musculus [12]) | Activity (Mus musculus [13]) | Activity (Mus musculus [14]) | Activity (Mus musculus [15]) | Activity (Mus musculus [16]) | Activity (Mus musculus [17]) | Activity (Mus musculus [18])
CN1CCN(c2ccc(NC(=O)c3cc4cc(NC(=O)N(C)C)ccc4n3Cc3ccc(C(F)(F)F)cc3)cc2)CC1 | Non-toxic | Active | Active | Active | Non-toxic | Non-toxic | 2670 | Active | Active | Active | 1240 | Active | Active | Non-toxic | Active | Non-toxic | Active | Active
CN1CCN(c2ccc(NC(=O)c3cc4cc(NC(=O)c5ccco5)ccc4n3Cc3ccc(C(F)(F)F)cc3)cc2)CC1 | Non-toxic | Active | Active | Active | Non-toxic | Non-toxic | 2660 | Active | Active | Active | 2900 | Active | Active | Non-toxic | Active | Non-toxic | Active | Active
